Here are results for 8 molecules from ChEMBL document CHEMBL1157987, “Acylated flavonol glycosides from leaves of Stenochlaena palustris” (1999).

Assay type in all cases: functional
The test system of assay [1] is Micrococcus luteus. As to the kind of experiment: Antibacterial activity against Micrococcus luteus ATCC 9341 after 20 hrs by MTT assay. The note with it: ATCC 9341, 20 h. A digest of the protocol: (§1)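 Overnight cultures in nutrient broth at 37 °C, diluted to ca. 10⁵ cells/mL in fresh medium. Compounds from 1 mg/mL MeOH stocks dried in wells, redissolved in DMSO plus broth and culture, then twofold serial dilutions in bacterial suspension. Plates held 20 h at 37 °C in moist atmosphere; 0.25% aqueous MTT added, 4 h further incubation; living bacteria seen as violet turbidity.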

The test system of assay [2] is Staphylococcus aureus. As to the kind of experiment: Antibacterial activity against Staphylococcus aureus ATCC 25923 after 20 hrs by MTT assay. As to conditions: ATCC 25923, 20 h. The method in brief: as §1
The test system of assay [3] is Bacillus cereus. In words: Antibacterial activity against Bacillus cereus ATCC 10702 after 20 hrs by MTT assay. As to conditions: ATCC 10702, 20 h. A digest of the protocol: as §1
For assay [4], the system named is Staphylococcus epidermidis. In words: Antibacterial activity against Staphylococcus epidermidis ATCC 12228 after 20 hrs by MTT assay. The note with it: ATCC 12228, 20 h. The method in brief: as §1

SMILES strings stand for the structures. ≈ marks a conversion by molar mass, not a printed value.

As to `O=C(N[C@H](CO)[C@H](O)c1ccc([N+](=O)[O-])cc1)C(Cl)Cl` [CHLORAMPHENICOL], the MIC in assay [1] came to 2 µg/mL (≈ 6.19 µM); in assay [2], 4 µg/mL (≈ 12.4 µM); in assay [3], 2 µg/mL (≈ 6.19 µM); in assay [4] it was 4 µg/mL (≈ 12.4 µM).

On to `O=C(/C=C/c1ccc(O)cc1)OC[C@H]1O[C@@H](Oc2c(-c3ccc(O)cc3)oc3cc(O)cc(O)c3c2=O)[C@H](O)[C@@H](O)[C@@H]1O` [TILIROSIDE], for which the MIC in assay [1], in assay [2], in assay [3] and in assay [4] was above 256 µg/mL in each case.

Consider `COc1cc(C(O)C(CO)Oc2ccc(/C=C/C(=O)OC[C@H]3O[C@@H](Oc4c(-c5ccc(O)cc5)oc5cc(O)cc(O)c5c4=O)[C@H](O)[C@@H](OC(=O)/C=C/c4ccc(O)cc4)[C@@H]3O)cc2OC)ccc1O` (some centres not stated) [STENOPALUSTROSIDE E], for which the MIC in assay [1], in assay [2], in assay [3] and in assay [4] was above 256 µg/mL throughout.

On to `O=C(/C=C/c1ccc(O)cc1)O[C@@H]1[C@@H](O)[C@H](Oc2c(-c3ccc(O)cc3)oc3cc(O)cc(O)c3c2=O)O[C@H](CO)[C@H]1O`, for which the MIC in assay [1], in assay [2], in assay [3] and in assay [4] was above 256 µg/mL in each case.

In the case of `COc1cc(/C=C/C(=O)OC[C@H]2O[C@@H](Oc3c(-c4ccc(O)cc4)oc4cc(O)cc(O)c4c3=O)[C@H](O)[C@@H](OC(=O)/C=C/c3ccc(O)cc3)[C@@H]2O)ccc1O`, the MIC in assay [1], in assay [2], in assay [3] and in assay [4] was above 256 µg/mL each time.

In the case of `O=C(/C=C\c1ccc(O)cc1)OC[C@H]1O[C@@H](Oc2c(-c3ccc(O)cc3)oc3cc(O)cc(O)c3c2=O)[C@H](O)[C@@H](OC(=O)/C=C\c2ccc(O)cc2)[C@@H]1O` [STENOPALUSTROSIDE A], the MIC amounted to 8 µg/mL (≈ 10.8 µM) in assay [1], 16 µg/mL (≈ 21.6 µM) in assay [2], 4 µg/mL (≈ 5.4 µM) in assay [3] and 2 µg/mL (≈ 2.7 µM) in assay [4].

On to `O=C(/C=C/c1ccc(O)cc1)OC[C@H]1O[C@@H](Oc2c(-c3ccc(O)cc3)oc3cc(O)cc(O)c3c2=O)[C@H](O)[C@@H](OC(=O)/C=C/c2ccc(O)cc2)[C@@H]1O`, for which the MIC in assay [1], in assay [2], in assay [3] and in assay [4] was above 256 µg/mL in each case.

With `COc1cc(/C=C/C(=O)OC[C@H]2O[C@@H](Oc3c(-c4ccc(O)cc4)oc4cc(O)cc(O)c4c3=O)[C@H](O)[C@@H](OC(=O)/C=C\c3ccc(O)cc3)[C@@H]2O)ccc1O` [STENOPALUSTROSIDE B], the MIC in assay [1] was 16 µg/mL (≈ 20.8 µM); in assay [2], 32 µg/mL (≈ 41.5 µM); in assay [3] it was 8 µg/mL (≈ 10.4 µM); in assay [4], 64 µg/mL (≈ 83 µM).
